Source: ChEMBL document CHEMBL4732185, “Synthesis, biological evaluation and structure-activity relationship of novel dichloroacetophenones targeting pyruvate dehydrogenase kinases with potent anticancer activity” (Eur J Med Chem, 2021)
Calls of active or inactive are those of the source. The rule behind the calls is not given here.

What was measured:
L02 = assay: Cytotoxicity against human L02 cells assessed as reduction in cell viability after 72 hrs by MTT assay; format: cell-based; settings: Homo sapiens, L02, 72 h; read-out: IC50
Summary of the method: (§1)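 MTT viability assay. Cancer lines seeded at 3000–6000 cells/well and L02 at 7000 cells/well, cultured overnight, then exposed to a full dose range for 72 h. MTT (0.5 mg/mL) added for 4 h, supernatant removed, formazan dissolved in DMSO, absorbance read at 570 nm. IC50 taken as the mean of three independent experiments. Cells grown in DMEM + 10% FBS, 37 °C, 5% CO2.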

A-375 [1] = assay: Induction of cell cycle arrest in human A375 cells assessed as accumulation at G2 phase at 5 uM after 24 hrs by propidium iodide staining based flow cytometric analysis (reference value: 10.02%); format: functional
PC-3 = assay: Antiproliferative activity against human PC3 cells assessed as growth inhibition after 72 hrs by MTT assay; format: functional, cell-based; settings: Homo sapiens, PC-3, 72 h; read-out: IC50; summary of the method: as §1
A-375 [2] = assay: Induction of apoptosis in human A375 cells assessed as late apoptotic cells at 5 uM after 36 hrs by annexinV-FITC/propidium iodide staining based flow cytometric analysis (reference value: 1.02%); format: functional
A-375 [3] = assay: Induction of apoptosis in human A375 cells assessed as late apoptotic cells at 5 uM after 24 hrs by annexinV-FITC/propidium iodide staining based flow cytometric analysis (reference value: 0.63%); format: functional
A-375 [4] = assay: Induction of apoptosis in human A375 cells assessed as early apoptotic cells at 5 uM after 12 hrs by annexinV-FITC/propidium iodide staining based flow cytometric analysis (reference value: 0.87%); format: functional
MCF7 [5] = assay: Antiproliferative activity against human MCF7 cells assessed as growth inhibition at 1 uM after 72 hrs by MTT assay relative to control; format: functional; settings: for inhibition of growth at 1 µM: read-out: GI
Summary of the method: (§2)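 Single-concentration MTT screen on MCF-7 and A549 cells grown in DMEM + 10% FBS. Cells at 3000–6000/well, cultured overnight, then given compound in buffer with 1% DMSO for 72 h. MTT (0.5 mg/mL) added for 4 h, formazan dissolved in DMSO, A570 read. Percent inhibition reported as the average ± S.D. of three independent measurements.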

A-375 [6] = assay: Induction of cell cycle arrest in human A375 cells assessed as accumulation at S phase at 5 uM after 24 hrs by propidium iodide staining based flow cytometric analysis (reference value: 37.33%); format: functional
A-375 [7] = assay: Antiproliferative activity against human A375 cells assessed as growth inhibition after 72 hrs by MTT assay; format: functional, cell-based; settings: Homo sapiens, A-375, 72 h; read-out: IC50; summary of the method: as §1
MCF7 [8] = assay: Antiproliferative activity against human MCF7 cells assessed as growth inhibition at 10 uM after 72 hrs by MTT assay relative to control; format: functional; settings: read-out: GI; summary of the method: as §2
SH-SY5Y = assay: Antiproliferative activity against human SHSY-5Y cells assessed as growth inhibition after 72 hrs by MTT assay; format: functional, cell-based; settings: Homo sapiens, SH-SY5Y, 72 h; read-out: IC50; summary of the method: as §1
A-375 [9] = assay: Induction of apoptosis in human A375 cells assessed as viable cells at 5 uM after 12 hrs by annexinV-FITC/propidium iodide staining based flow cytometric analysis (reference value: 97.94%); format: functional; settings: read-out: Activity
A549 [10] = assay: Antiproliferative activity against human A549 cells assessed as growth inhibition at 10 uM after 72 hrs by MTT assay relative to control; format: functional; settings: read-out: GI; summary of the method: as §2
A-375 [11] = assay: Induction of apoptosis in human A375 cells assessed as viable cells at 5 uM after 36 hrs by annexinV-FITC/propidium iodide staining based flow cytometric analysis (reference value: 94.15%); format: functional; settings: read-out: Activity
A-375 [12] = assay: Induction of apoptosis in human A375 cells assessed as viable cells at 5 uM after 24 hrs by annexinV-FITC/propidium iodide staining based flow cytometric analysis (Rvb= 97.94%); format: functional; settings: read-out: Activity
HCT-116 = assay: Antiproliferative activity against human HCT-116 cells assessed as growth inhibition after 72 hrs by MTT assay; format: functional, cell-based; settings: Homo sapiens, HCT-116, 72 h; read-out: IC50; summary of the method: as §1
A-375 [13] = assay: Induction of apoptosis in human A375 cells assessed as late apoptotic cells at 5 uM after 12 hrs by annexinV-FITC/propidium iodide staining based flow cytometric analysis (reference value: 0.63%); format: functional
A-375 [14] = assay: Inhibition of PDK in human A375 cells assessed as reduction in phosphorylation of PDC E1alpha at ser293 residues at 5 uM after 24 hrs by Western blot analysis; format: cell-based
Summary of the method: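 A375 cells in 6-well plates, treated 24 h. Lysed 15 min and spun 12000 rpm at 4 °C for 15 min. Protein equalized by BCA and denatured in SDS buffer at 100 °C for 8 min. Run on SDS-PAGE, transferred to nitrocellulose, blocked in 5% milk 2 h, primary antibody overnight, HRP anti-rabbit IgG 2 h, ECL detection.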

Homo sapiens [15] = species on record: Homo sapiens; assay: Inhibition of PDK (unknown origin) using RYHGHSMSDP as substrate at 1 uM after 30 mins by Kinase-Glo luminescent assay
A-375 [16] = assay: Induction of apoptosis in human A375 cells assessed as early apoptotic cells at 5 uM after 24 hrs by annexinV-FITC/propidium iodide staining based flow cytometric analysis (reference value: 0.87%); format: functional
MCF7 [17] = assay: Antiproliferative activity against human MCF7 cells assessed as growth inhibition after 72 hrs by MTT assay; format: functional, cell-based; settings: Homo sapiens, MCF7, 72 h; read-out: IC50; summary of the method: as §1
A549 [18] = assay: Antiproliferative activity against human A549 cells assessed as growth inhibition after 72 hrs by MTT assay; format: functional, cell-based; settings: Homo sapiens, A549, 72 h; read-out: IC50; summary of the method: as §1
A-375 [19] = assay: Induction of apoptosis in human A375 cells assessed as necrotic cells at 5 uM after 24 hrs by annexinV-FITC/propidium iodide staining based flow cytometric analysis (reference value: 0.56%); format: functional
A549 [20] = assay: Antiproliferative activity against human A549 cells assessed as growth inhibition at 1 uM after 72 hrs by MTT assay relative to control; format: functional; settings: for inhibition of growth at 1 µM: read-out: GI; summary of the method: as §2
A-375 [21] = assay: Induction of apoptosis in human A375 cells assessed as necrotic cells at 5 uM after 36 hrs by annexinV-FITC/propidium iodide staining based flow cytometric analysis (reference value: 1.63%); format: functional
A-375 [22] = assay: Induction of apoptosis in human A375 cells assessed as necrotic cells at 5 uM after 12 hrs by annexinV-FITC/propidium iodide staining based flow cytometric analysis (reference value: 0.56%); format: functional
A-375 [23] = assay: Induction of cell cycle arrest in human A375 cells assessed as accumulation at G1 phase at 5 uM after 24 hrs by propidium iodide staining based flow cytometric analysis (reference value: 52.65%); format: functional
[24] = Inhibition of PDK (unknown origin) using RYHGHSMSDP as substrate after 30 mins by Kinase-Glo luminescent assay; design: species or system Homo sapiens
A-375 [25] = assay: Induction of apoptosis in human A375 cells assessed as early apoptotic cells at 5 uM after 36 hrs by annexinV-FITC/propidium iodide staining based flow cytometric analysis (reference value: 3.2%); format: functional
A549 [26] = assay: Antiproliferative activity against human A549 cells assessed as reduction in cell viability after 24 hrs by MTT assay; format: functional, cell-based; settings: A549, 24 h
Homo sapiens [27] = species on record: Homo sapiens; assay: Inhibition of PDK (unknown origin) using RYHGHSMSDP as substrate at 80 uM after 30 mins by Kinase-Glo luminescent assay

| IC50 (PC-3) [µM] | IC50 (A-375 [7]) [µM] | IC50 (SH-SY5Y) [µM] | IC50 (HCT-116) [µM] | inhibition (Homo sapiens [15]) [%] | IC50 (MCF7 [17]) [µM] | IC50 (A549 [18]) [µM] | EC50 [24] [µM] | Structure (SMILES) | IC50 (L02) [µM] | growth inhibition (GI) (MCF7 [5]) | inhibition of growth at 10 µM (MCF7 [8]) [%] | inhibition of growth at 10 µM (A549 [10]) [%] | inhibition of growth at 1 µM (A549 [20]) [%] | inhibition of growth at 1 µM (MCF7 [5]) [%] | further results |
| --- | --- | --- | --- | --- | --- | --- | --- | --- | --- | --- | --- | --- | --- | --- | --- |
| 8.7 | 4.9 | 5.6 | 6.2 | 72.4 | 7.8 | 3.5 | 0.33 | CC(C)Oc1ccc(C(=O)C(Cl)Cl)cc1[N+](=O)[O-] | 16.9 | inactive | 73.4 | 98.2 | 18.7 |  | Activity (A-375 [1]): 11.01%; Activity (A-375 [2]): 18.83%; Activity (A-375 [3]): 6.83%; Activity (A-375 [4]): 2.43%; Activity (A-375 [6]): 30.65%; viability at 5 µM (A-375 [9]): 91.1%; viability at 5 µM (A-375 [11]): 68.9%; viability at 5 µM (A-375 [12]): 84.2%; Activity (A-375 [13]): 2.66%; inhibition (A-375 [14]): Active; Activity (A-375 [16]): 4.71%; Activity (A-375 [19]): 4.29%; Activity (A-375 [21]): 2.31%; Activity (A-375 [22]): 3.77%; Activity (A-375 [23]): 58.34%; Activity (A-375 [25]): 6.6% |
| 0.47 | 0.9 | 1.1 | 0.5 | 65.8 | 1.9 | 1.2 | 0.55 | CC(C)(C)c1ccc(Nc2ccc(C(=O)C(Cl)Cl)cc2[N+](=O)[O-])cc1 | 5.9 |  | 96.4 | 93.2 | 48.8 | 41.2 |  |
| 2.34 | 1.8 | 2.3 | 1.5 | 48.8 | 2.98 | 3.1 | 1.49 | CC(C)(O)c1ccc(Nc2ccc(C(=O)C(Cl)Cl)cc2[N+](=O)[O-])cc1 | 7.8 |  | 92.8 | 96.3 | 37.9 | 33.9 |  |

| Structure (SMILES) | IC50 (PC-3) [µM] | IC50 (A-375 [7]) [µM] | IC50 (SH-SY5Y) [µM] | IC50 (HCT-116) [µM] | inhibition (Homo sapiens [15]) [%] | IC50 (MCF7 [17]) [µM] | IC50 (A549 [18]) [µM] | EC50 [24] [µM] | IC50 (L02) [µM] | growth inhibition (GI) (MCF7 [5]) | inhibition of growth at 10 µM (MCF7 [8]) [%] | inhibition of growth at 10 µM (A549 [10]) [%] | inhibition of growth at 1 µM (A549 [20]) [%] | inhibition of growth at 1 µM (MCF7 [5]) [%] | further results |
| --- | --- | --- | --- | --- | --- | --- | --- | --- | --- | --- | --- | --- | --- | --- | --- |
| O=C(c1ccccc1)C(Cl)Cl | 23.1 | 16.9 | 17.7 | 12.9 |  | 21.4 | 18.7 | > 80 | 19.7 | inactive | 42.2 | 55.2 |  |  | IC50 (A549 [26]): 15.9 µM; inhibition (Homo sapiens [27]): 36.6%; growth inhibition (GI) (A549 [20]): inactive |
